Source: paper PMC7027977 (Clinical Pharmacology and Therapeutics, 2019)
Several values for one entry are separate records, joined by “and”; a condition that tells them apart may be missing. Identical values can stand only once. Like-named read-outs stand apart in the source and are kept apart here. One block for each molecule: values may come before it.

Tests used:
[1] = system: patients with CD; conditions: cited from earlier work
[2] = Population pharmacokinetic analysis of upadacitinib IR formulation; type: in vivo, human
How it was run: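 A population PK model previously built for healthy subjects and RA patients was the starting model. It was fitted to sparse CELEST plasma concentrations: weeks 2–16, validated LC-MS, sampling time relative to last dose recorded. Covariate effects were judged by differences in Cave between covariate groups. Dose was tested as a covariate on model parameters to assess dose proportionality.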

[3] = type: in vivo, human; conditions: for Cmax: human, plasma, oral
How it was run: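 Patients with Crohn's disease took oral IR tablets at 3, 6, 12 or 24 mg b.i.d. or 24 mg q.d. for a 16-week induction. Sparse plasma samples were taken at weeks 2, 4, 8, 12 and 16, with time from last dose recorded, and assayed by validated LC-MS. Steady-state Cmax and Cmin came from empirical Bayesian individual estimates. Cave = Dose/(CL/F × dosing interval). Values are median (5th–95th percentiles).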

[4] = type: in vivo, human; conditions: healthy subjects, ER formulation study
How it was run: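 ER absorption parameters were estimated from phase I data in healthy volunteers given the extended-release formulation. They were then incorporated into the exposure–response models to simulate ER q.d. regimens.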

[5] = system: subjects with moderate‐to‐severe active Crohn's disease; test: Regression; type: in vivo, human; conditions: Cave as exposure metric; week 12/16
How it was run: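 SES-CD came from centrally read ileocolonoscopy at screening and at a randomly assigned week 12 or 16, with the two weeks pooled. End points were endoscopic response 25% and 50% and endoscopic remission, with nonresponder imputation. Regression Emax models related them to individual steady-state Cave over the dosing interval. The study used placebo and 3–24 mg b.i.d. or 24 mg q.d. IR oral dosing.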

[6] = cited from earlier work
[7] = 3 mg b.i.d. IR, steady-state, CD patients, CELEST
[8] = 6 mg b.i.d. IR, steady-state, CD patients, CELEST
[9] = 12 mg b.i.d. IR, steady-state, CD patients, CELEST
[10] = 24 mg b.i.d. IR, steady-state, CD patients, CELEST
[11] = 24 mg q.d. IR, steady-state, CD patients, CELEST

SMILES: O=C(Nc1nc2cccc(-c3ccc(CN4CCS(=O)(=O)CC4)cc3)n2n1)C1CC1 [Filgotinib]
- efficacy in CD [1]: has shown efficacy

- dose proportionality of exposure ([2]; 3–24 mg b.i.d.): approximately dose‐proportional
- higher Cave with renal impairment ([2]; creatinine clearance 50 mL/minute vs 110 mL/minute): 28%
- CL/F in subjects with CD relative to healthy subjects ([2]; population PK): comparable
- lower clearance in subjects with RA compared with non‐RA subjects ([2]; population PK): 22% and ~ 20%
- higher Cave in women compared with men ([2]; population PK covariate): 18%
- lower CL/F in women compared with men ([2]; population PK covariate): 15%
- lower Vc/F in women compared with men ([2]; population PK covariate): 25%
- difference in Cave among different covariate groups ([2]; renal impairment, sex, bodyweight covariates): < 30%
- lower Cave in subjects with CD than in subjects with RA ([2]; same dose): ~ 20%
- Intersubject variability in CL/F ([2]; subjects with CD): 41%
- Intersubject variability in Vc/F ([2]; subjects with CD): 29%
- Cave, median (5th to 95th percentiles) [3, 7]: 6.9 (4.6–14.1) ng/mL
- Cmin, median (5th to 95th percentiles) [3, 7]: 1.2 (0.4–6.6) ng/mL
- Cave, median (5th to 95th percentiles) [3, 8]: 14.9 (7.6–25.2) ng/mL
- Cmin, median (5th to 95th percentiles) [3, 8]: 2.6 (0.2–7.5) ng/mL
- Cave, median (5th to 95th percentiles) [3, 9]: 26.7 (8.5–49.6) ng/mL
- Cmax, median (5th to 95th percentiles) [3, 9]: 80.7 (25.3–124) ng/mL
- Cmin, median (5th to 95th percentiles) [3, 9]: 4.9 (0.2–25.2) ng/mL
- Cave, median (5th to 95th percentiles) [3, 10]: 55.1 (29.8–91.8) ng/mL
- Cmin, median (5th to 95th percentiles) [3, 10]: 7.8 (1.8–20.7) ng/mL
- Cave, median (5th to 95th percentiles) [3, 11]: 25.1 (13.6–92.0) ng/mL
- Cmin, median (5th to 95th percentiles) [3, 11]: 1.7 (0.3–34.2) ng/mL
- Cmax ([3]; 3 mg): 21.8 ng/mL
- Cmax ([3]; 6 mg): 40.2 ng/mL
- Cmax ([3]; 24 mg): 161 ng/mL
- bioavailability of ER formulation relative to IR formulation [4]: 74%
- EC50 for endoscopic remission [5]: 0.027 µg/mL
- EC50 for endoscopic response 50% [5]: 0.026 µg/mL
SMILES: CC[C@@H]1CN(C(=O)NCC(F)(F)F)C[C@@H]1c1cnc2cnc3[nH]ccc3n12 [Upadacitinib]
- dose proportionality of plasma exposures ([6]; 3–48 mg IR or 7.5–45 mg ER, ref 21,23 (data on file at AbbVie)): dose‐proportional
- functional half‐life ([6]; IR formulation): 3 to 4 h
- increase in bioavailability from the ER formulation after a high‐fat meal [6]: ~ 20%
- relative bioavailability of ER formulation ([6]; more extensive dataset in subjects with RA): 76%
- time to reach maximum plasma concentration ([6]; oral, IR formulation): 1 to 2 h
- exposure of ER 15 mg and 30 mg q.d. vs IR 6 mg b.i.d. and 12 mg b.i.d. ([6]; phase I study, healthy subjects): equivalent Cave and similar Cmax and Cmin

SMILES: C[C@@H]1CCN(C(=O)CC#N)C[C@@H]1N(C)c1ncnc2[nH]ccc12 [tofacitinib]
- efficacy in patients with CD ([1]; two phase II studies): did not demonstrate efficacy
